Source: ChEMBL document CHEMBL3102812 (J Med Chem, 2013)
≈ marks a conversion by molar mass, not a printed value. Calls of active or inactive are those of the source. No cut-off for these calls is given here.

Columns and labels:
[1] = Partition coefficient, log D of the compound at pH 7.4 by chromatographic method; settings: octanol/water
[2] = Kinetic aqueous solubility of the compound in phosphate buffer at pH 2 by nephelometric analysis; settings: for solubility kinetic: phosphate buffer
[3] = Kinetic aqueous solubility of the compound in phosphate buffer at pH 6.5 by nephelometric analysis
[4] = system: Trypanosoma cruzi; test: Antitrypanosomal activity against Trypanosoma cruzi Tulahuen 6 amastigotes infected in rat L6 cells after 96 hrs by colorimetric method; format: functional, organism-based; settings: Tulahuen 6, L6, 96 h
[5] = biological target: Cytochrome P450 3A4 (Homo sapiens, UniProt P08684); test: Inhibition of CYP3A4 in human liver microsomes assessed as 6beta-hydroxylation of testosterone
Sequence of Cytochrome P450 3A4 (P08684 whole entry): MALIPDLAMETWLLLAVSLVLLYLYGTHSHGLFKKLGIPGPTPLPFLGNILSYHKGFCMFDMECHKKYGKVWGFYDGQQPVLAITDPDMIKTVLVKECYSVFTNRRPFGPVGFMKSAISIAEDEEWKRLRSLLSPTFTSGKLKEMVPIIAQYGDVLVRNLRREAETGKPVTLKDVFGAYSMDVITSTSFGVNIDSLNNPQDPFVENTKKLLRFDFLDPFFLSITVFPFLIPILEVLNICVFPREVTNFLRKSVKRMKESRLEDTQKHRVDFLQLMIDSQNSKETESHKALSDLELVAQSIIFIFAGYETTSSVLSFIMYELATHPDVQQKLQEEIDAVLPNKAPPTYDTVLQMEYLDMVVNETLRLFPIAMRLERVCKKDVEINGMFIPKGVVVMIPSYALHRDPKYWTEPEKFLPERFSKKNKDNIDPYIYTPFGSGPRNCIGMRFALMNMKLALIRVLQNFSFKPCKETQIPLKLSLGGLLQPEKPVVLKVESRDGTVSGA

[6] = system: Mus musculus; test: Toxicity in Swiss mouse at 20 mg/kg, po; settings: in vivo
[7] = system: Trypanosoma cruzi; test: Antitrypanosomal activity against Trypanosoma cruzi Tulahuen 6 infected in Swiss mouse assessed as reduction in blood parasitemia at 20 mg/kg, po qd administered on day 8 post-infection for 10 days by microscopic analysis; format: functional, organism-based; design: dose 20 mg/kg
In short: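 Infected Swiss mice dosed orally at 20 mg/kg once daily for up to 10 days starting day 8 pi; blood parasitemia followed by microscopy throughout dosing, scored as cleared or not during the dosing period.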

Row | SMILES | chromatographic logD [1] | solubility kinetic [2] [µg/mL] | solubility kinetic [3] [µg/mL] | IC50 [4] [µM] | IC50 [5] [µM] | Activity [6] | Activity [7] | Kinetic solubility ([2]; buffer) [µg/mL]
1 | CC(C)(C)CC(=O)N1CCC(N(c2ccc(Cl)cc2)c2cccnc2)CC1 | 4.2 | > 100 | 6.3 (≈ 16.3 µM) | – | – | – | – | –
2 | N#Cc1ccc(C(C(=O)N2CCN(c3ccc(C(F)(F)F)cc3)CC2)c2cccnc2)cc1 (configuration not stated) | 3.8 | > 100 | 3.1 (≈ 6.88 µM) | 0.012 | > 20 | Non-toxic | – | –
3 | N#Cc1ccc(C(C(=O)N2CCN(c3ccc(C(F)(F)F)cn3)CC2)c2cccnc2)cc1 (configuration not stated) | 3.5 | 50 (≈ 111 µM) | 6.3 (≈ 14 µM) | 0.012 | > 20 | Non-toxic | – | –
4 | FC(F)(F)c1ccc(N(c2cccnc2)C2CCN(c3ccc(Cl)cc3)CC2)cc1 | > 5.3 | > 100 | < 1.6 | – | – | – | – | –
5 | FC(F)(F)c1ccc(N2CCC(N(c3ccc(C(F)(F)F)cc3)c3cccnc3)CC2)cc1 | – | – | – | 0.017 | – | – | – | –
6 | Cc1ncsc1C(=O)N1CCC(NC(c2ccc(C(F)(F)F)cc2)c2cccnc2)CC1 (configuration not stated) | – | – | – | 0.058 | – | Non-toxic | inactive | –
7 | N#Cc1ccc(N(c2cccnc2)C2CCN(c3ccc(C(F)(F)F)cc3)CC2)cc1 | 4.7 | 25 (≈ 59.2 µM) | < 1.6 | 0.003 | – | Non-toxic | – | –
8 | Cc1ccccc1CN1CCC(N(c2ccc(C(F)(F)F)cc2)c2cccnc2)CC1 | > 5.3 | > 100 | 3.1 (≈ 7.29 µM) | – | – | – | – | –
9 | N#Cc1ccccc1N1CCC(N(c2ccc(C(F)(F)F)cc2)c2cccnc2)CC1 | 4.9 | > 100 | < 1.6 | – | 5.2 | – | – | –
10 | O=C(C(c1ccc(Cl)cc1)c1cccnc1)N1CCN(c2ccc(C(F)(F)F)cn2)CC1 (configuration not stated) | 4.2 | – | 3.1 (≈ 6.73 µM) | 0.012 | 7 | Non-toxic | – | 25
11 | O=C([C@H](c1ccc(Cl)cc1)c1cccnc1)N1CCN(c2ccc(C(F)(F)F)cc2)CC1 | 4.5 | > 100 | 1.6 (≈ 3.48 µM) | – | 17 | – | – | –
12 | CS(=O)(=O)c1ccc(N2CCC(N(c3ccc(C#N)cc3)c3cccnc3)CC2)cc1 | 3 | 25 (≈ 57.8 µM) | < 1.6 | 0.002 | 12 | Non-toxic | – | –
13 | CS(=O)(=O)c1ccc(N2CCN(C(=O)C(c3ccc(Cl)cc3)c3cccnc3)CC2)cc1 (configuration not stated) | 3 | > 100 | 6.3 (≈ 13.4 µM) | 0.002 | 4 | Non-toxic | – | –
14 | CS(=O)(=O)c1ccc(N2CCN(C(=O)C(c3ccc(C#N)cc3)c3cccnc3)CC2)cc1 (configuration not stated) | 2.4 | 25 (≈ 54.3 µM) | 3.1 (≈ 6.73 µM) | 0.024 | > 20 | Non-toxic | – | –
15 | O=C(C(c1ccc(Cl)cc1)c1cccnc1)N1CCN(c2ccc(C(F)(F)F)nc2)CC1 (configuration not stated) | 3.7 | 50 (≈ 108 µM) | 6.3 (≈ 13.7 µM) | 0.008 | > 20 | Non-toxic | – | –
16 | N#Cc1ccc(C(C(=O)N2CCN(c3ccc(C(F)(F)F)nc3)CC2)c2cccnc2)cc1 (configuration not stated) | 3 | > 100 | 25 (≈ 55.4 µM) | – | > 20 | – | – | –
17 | N#Cc1ccc(C(O)(c2ccc(C(F)(F)F)cc2)c2cccnc2)cc1 (configuration not stated) | – | – | – | – | – | Non-toxic | Active | –
18 | FC(F)(F)c1ccc(N(c2cncnc2)C2CCN(c3ccc(C(F)(F)F)cn3)CC2)cc1 | 4.9 | 12.5 (≈ 26.7 µM) | < 1.6 | 0.005 | 6.3 | Non-toxic | – | –
19 | N#Cc1ccc(C(O)(c2ccc(C(F)(F)F)cc2)c2cccnc2)c(F)c1 (configuration not stated) | – | – | – | – | – | Non-toxic | Active | –
